In the library only some 2.9% were active in any assay of this set; here they are far more common.
Kir21 block = inhibitors of mouse Kir2.1 inward-rectifier potassium channel | HEK293-Kir2.1, FluxOR thallium flux fluorescence; hits give low values | B-score at 10 µM | 310,000 tested, 0.85% active | AID 1672, 2009;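 active = fluorescence ratio B-score at or below minus 3 SD of library scores, with starting-brightness B-score within 2 SD, cut at about -4.2 in these data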;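 note: channel flux triggered by added potassium and thallium sulfate stimulus; B-score of peak minus minimum fluorescence over baseline after thallium stimulus; more negative B-score means stronger Kir2.1 block with less thallium influx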
Target sequence (P35561 whole entry, looked up): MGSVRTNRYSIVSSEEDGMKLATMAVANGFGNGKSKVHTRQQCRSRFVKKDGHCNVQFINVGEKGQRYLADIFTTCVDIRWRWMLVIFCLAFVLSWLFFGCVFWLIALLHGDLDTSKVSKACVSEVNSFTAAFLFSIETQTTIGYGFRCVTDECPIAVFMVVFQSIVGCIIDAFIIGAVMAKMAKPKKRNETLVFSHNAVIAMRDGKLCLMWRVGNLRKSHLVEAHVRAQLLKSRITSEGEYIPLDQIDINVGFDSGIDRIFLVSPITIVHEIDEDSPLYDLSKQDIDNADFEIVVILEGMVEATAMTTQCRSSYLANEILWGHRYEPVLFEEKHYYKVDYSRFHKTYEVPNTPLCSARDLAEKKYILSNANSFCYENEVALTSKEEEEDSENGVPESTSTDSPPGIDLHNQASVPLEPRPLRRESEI
TRPC4 potent = positive allosteric modulators of TRPC4, primary screen, cell-based, mouse TRPC4beta, HEK293 mu-opioid, Fluo-4 calcium. 310,000 tested, 0.42% active. DAMGO EC20, Fluo-4 Ca2+ flux; hits give high values. B-score at 10 µM;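 active = B-score of calcium response area above 5 SD of library B-scores, with initial fluorescence ratio within 5 SD of library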;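 note: B-score of integrated fluorescence ratio over time as area under calcium response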
TRPC6 act = mouse TRPC6 channel activators, primary screen, cell-based, HEK293, membrane potential dye. HEK293-TRPC6 membrane potential dye fluorescence; hits give high values. B-score at 10 µM. 310,000 tested, 0.13% active. AID 2550, 2010;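 active = B-score of the integrated fluorescence ratio above library mean plus 3 SD, and starting fluorescence ratio within library mean plus 5 SD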;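 note: higher score means more depolarization so channel activation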
TRPC4 agonist = activators of mouse TRPC4 channel, primary screen, Fluo4 calcium, HEK293 TRPC4beta/mu-opioid cells | 310,000 tested, 0.49% active | Short transient receptor potential channel 4 (Mus musculus), Q9QUQ5 | Fluo4 calcium fluorescence; hits give high values | B-score at 10 µM;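 active = B-score above 5 SD of library B-scores, and initial fluorescence ratio not above library mean plus 5 SD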;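 note: positive B-score marks a calcium rise read as TRPC4 activation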
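Material: HEK293 stable line with TRPC4beta plus mu-opioid receptor; technique: Fluo4 calcium-sensitive dye fluorescence, kinetic, 1 Hz baseline; timing: Fluo4 dye loading 45 min at room temperature, 110 s recording; controls: assay buffer as low control, maximal DAMGO as high control; read-out: integrated baseline-normalised fluorescence ratio, converted to per-well B score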
TRPC6 inh = mouse TRPC6 channel inhibitors, primary screen, cell-based, HEK293, membrane potential dye; Short transient receptor potential channel 6 (Mus musculus), Q61143; ACh-evoked depolarization; hits give low values; B-score at 10 µM; 310,000 tested, 1.1% active;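 active = B-score under library mean minus 3 SD, initial fluorescence not abnormally high, positive integrated signal ratio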;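 note: B-score derived from integrated fluorescence ratio over the kinetic read; more negative B-score means stronger inhibition of depolarization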
TRPC4 inh = inhibitors of mouse TRPC4 channel, primary screen, Fluo4 calcium, HEK293 TRPC4beta/mu-opioid cells; Short transient receptor potential channel 4 (Mus musculus), Q9QUQ5; DAMGO-evoked Fluo4 calcium flux; hits give low values; B-score at 10 µM; 300,000 tested, 0.39% active;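 active = B-score over 3 SD under the library average, no early fluorescence shift, positive overall ratio signal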
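Assay system: HEK293 cells with stable TRPC4beta plus mu-opioid receptor expression. Dosing: single dose. Measured by: Fluo4 Ca2+ flux fluorescence. Also added: DAMGO in two steps, submaximal then maximal. Read-out: B score from integrated Fluo4 fluorescence ratio.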
* marks the source's active call; other numbers are inactive results; i = inactive.

SMILES	Kir21 block	TRPC4 potent	TRPC6 act	TRPC4 agonist	TRPC6 inh	TRPC4 inh
COc1ccc(C(CNC(=S)NCc2ccccc2)N2CCCC2)cc1 (stereo unspecified)	-3.24	i	i	i	i	-6*
CCOC(=O)c1ccc(Oc2nc(OC)cc(OC)n2)cc1	-2.68	i	i	i	i	i
c1ccc(-n2cc(CNCCc3cscn3)c(-c3ccc4c(c3)OCO4)n2)cc1	-0.73	i	i	46*	i	i
COCCNc1c2c(nc3c(-c4ccccc4)c(C)nn13)CCC2	-0.72	i	i	i	i	i
COc1cc([N+](=O)[O-])cc(/C=C2/SC(=S)N(Cc3ccccc3)C2=O)c1O	-1.57	i	i	i	-6.31*	i
CCN(CC)S(=O)(=O)N1CCC(C(=O)NCc2ccc(C)cc2)CC1	-1.56	i	i	i	i	i
O=C(c1cc(Cl)nc2ccccc12)N1CCN(S(=O)(=O)c2cccc(C(F)(F)F)c2)CC1	-0.21	i	i	i	i	i
CCCCCCCCn1c2c(c(=N)c3ccccc31)CCC2	-14.6*	i	i	i	i	i
COc1ccc(Cn2nnnc2C(c2ccccc2Cl)N2CCN(C3CCCC3)CC2)cc1 (stereo unspecified)	-5.1*	i	i	i	i	i
c1ccc(OCCOCCN2CCc3ccccc3C2)cc1	0.09	i	i	i	i	i
CN(CC(=O)Nc1ccccc1Br)C(=O)C1CCN(C(=O)c2ccc(Cl)cc2)CC1	-0.12	i	i	i	i	i
CCOC(=O)c1c(C)[nH]c(C)c1C(=O)CSc1nc2ccccc2n1CC	-5.34*	i	i	i	i	i
CCNc1nc(NC(C)(C)C)nc(N2CCCC2)n1	0.29	i	i	i	i	-8*
COc1ccc(CCNc2ncnc3sc(C)cc23)cc1OC	-6.23*	i	i	i	i	i
CCN1CCN(c2ccc(S(=O)(=O)N3CCCCC3)cc2NC(=O)c2ccccc2)CC1	-0.29	i	i	i	i	i
c1ccc(OCC2CCNCC2)nc1	-1.86	i	i	84*	i	i
CC(C)(CO)NCc1c(OCc2ccc(Cl)cc2)ccc2ccccc12	-2.87	i	i	i	-6.72*	i
O=C(Cc1ccccc1)N/N=C/c1ccc(-c2ccc([N+](=O)[O-])cc2)o1	-0.03	i	i	i	i	i
COc1ccc(CCNCc2ccc(OCc3ccccc3)cc2)cc1	-5.44*	i	i	i	i	i
CCOC(=O)c1ccccc1NC(=O)CSc1nnc(COc2ccccc2)n1CC	-6.21*	i	i	i	i	i
CC(CN1CCCCC1)OC(=O)COc1ccc(Br)cc1 (stereo unspecified)	-0.39	i	i	i	i	i
N#C/C(=C\c1c[nH]c2ccccc12)C(N)=O	0.45	i	i	i	i	i
COC(=O)c1ccc(CN2CCC(n3nccc3NC(=O)C3CC3)CC2)cc1	2.5	i	i	i	i	i
O=C(Nc1ccc(S(=O)(=O)N2CCCCC2)cc1)C1CCCO1 (stereo unspecified)	-0.03	i	i	i	i	i
CCc1ccc(C(=O)NNC(=O)c2ccc3c(=O)n4c(nc3c2)CCC4)cc1	0.07	i	i	i	i	i
SMILES	Kir21 block	TRPC4 potent	TRPC6 act	TRPC4 agonist	TRPC6 inh	TRPC4 inh
CC(C)(C)NC(=O)NC(=O)COC(=O)c1cccc(OC(F)F)c1	1.94	i	i	i	i	i
COc1ccc(C(CCNCc2ccc(OC(C)C)cc2)c2ccccc2OC)cc1 (stereo unspecified)	-9.91*	i	i	i	i	i
CN(C)c1cccc(C(=O)NCC(c2ccco2)N(C)C)c1 (stereo unspecified)	0.45	i	i	i	i	i
c1ccc(Cn2nnnc2C(c2cccnc2)N2CCN(C3CCCCC3)CC2)cc1 (stereo unspecified)	-0.99	i	i	103*	i	i
CCc1ccc(OCC(=O)N/N=C\c2ccco2)c([N+](=O)[O-])c1	-0.37	i	i	i	i	i
Cc1cc(-c2ccc(C)c(S(=O)(=O)N3CCN(c4ccccn4)CC3)c2)on1	0.36	40*	i	i	i	i
CCN(c1ccccc1)S(=O)(=O)c1ccc(Cl)c(NC(=O)CN2CCCCCC2)c1	0.43	i	18.5*	i	i	i
CCOc1ccccc1CN1CCC(n2nccc2NC(=O)CCc2ccccc2)CC1	-1.51	i	i	i	i	-7*
CN(C)CCN(C(=O)C1CCN(S(=O)(=O)c2cccs2)CC1)c1nc2ccccc2s1	-0.71	i	i	i	i	i
COc1ccc(-n2cccc2C=O)cc1	1.06	i	i	i	i	i
O=[N+]([O-])c1ccc(C[n+]2cc(-c3ccc(Cl)c(Cl)c3)n3c2CCCCC3)cc1	-2.55	i	i	i	i	i
CCCN(CCC)CCSc1nc(O)c(C(C)C)c(=O)[nH]1	-0.07	12*	i	i	i	i
Cc1ccc(-n2cc(CNCC3CC(=O)N(C4CC4)C3)c(-c3cccc(C)c3)n2)cc1 (stereo unspecified)	-0.6	i	i	153*	i	i
N#C/C(=C/c1ccc(N2CCCCC2)o1)C(=O)Nc1ccc(Cl)cc1	-0.78	i	i	i	i	i
CC(Sc1ccccc1)C(=O)N1CCN(S(=O)(=O)c2ccccc2C(F)(F)F)CC1 (stereo unspecified)	-1.11	i	i	i	i	i
COc1ccccc1C(CNC(=S)NCc1ccccc1)N1CCCC1 (stereo unspecified)	-2.08	i	i	i	i	i
CCCCCCCCCn1c2c(c(=N)c3c1CCC3)CCCC2	-14.7*	i	i	i	i	i
